Test results taken from ChEMBL document CHEMBL3351385, “Synthesis and preliminary mechanistic evaluation of 5-(p-tolyl)-1-(quinolin-2-yl)pyrazole-3-carboxylic acid amides with potent antiproliferative activity on human cancer cell lines” (Eur J Med Chem, 2014).
The source made the active and inactive calls. The calls are words filed in the database; no cut-off is given here.

How the values were obtained:
[1] = target: Tubulin (Homo sapiens) (UniProt P68371+Q9H4B7+P0DPH7+P68366+Q13509+Q71U36+P04350+Q3ZCM7+P07437+P68363+Q9BQE3+Q6PEY2+Q13885+Q9BVA1+Q9BUF5); assay: Inhibition of tubulin polymerization (unknown origin); assay type: protein-complex assay
[2] = Induction of cell cycle arrest in human Mahlavu cells assessed as accumulation at S phase at cytotoxic IC50 level after 48 hrs by propidium iodide staining based FACS method; assay type: functional
[3] = Induction of cell cycle arrest in human HuH7 cells assessed as accumulation at S phase at cytotoxic IC50 level after 48 hrs by propidium iodide staining based FACS method; assay type: functional, Huh-7
Method in brief: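 Huh7 cells were seeded at 150,000–300,000 per 100-mm dish and left 24 h. […] Cells were stained with a propidium iodide-containing cell cycle reagent, and subG1, G0/G1, S and G2/M fractions were scored by flow cytometry.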

[4] = target: Mitogen-activated protein kinase 3 (Homo sapiens) (UniProt P27361); assay: Inhibition of ERK1 (unknown origin) assessed as remaining enzyme activity at 10 uM by radioactive [33P]-ATP filter binding assay
Method in brief: (§1)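 A single 10 µM concentration was tested across a 140-kinase panel. Activity was measured by a radioactive 33P-ATP filter-binding assay run at the International Center for Kinase Profiling, University of Dundee.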

[5] = target: Mitogen-activated protein kinase 13 (Homo sapiens) (UniProt O15264); assay: Inhibition of p38delta (unknown origin) assessed as remaining enzyme activity at 10 uM by radioactive [33P]-ATP filter binding assay
[6] = target: Rho-associated protein kinase 2 (Homo sapiens) (UniProt O75116); assay: Inhibition of ROCK2 (unknown origin) assessed as remaining enzyme activity at 10 uM by radioactive [33P]-ATP filter binding assay
[7] = target: Tyrosine-protein kinase CSK (Homo sapiens) (UniProt P41240); assay: Inhibition of CSK (unknown origin) assessed as remaining enzyme activity at 10 uM by radioactive [33P]-ATP filter binding assay; method in brief: as §1
[8] = target: Tyrosine-protein kinase ZAP-70 (Homo sapiens) (UniProt P43403); assay: Inhibition of ZAP70 (unknown origin) assessed as remaining enzyme activity at 10 uM by radioactive [33P]-ATP filter binding assay
[9] = target: Receptor tyrosine-protein kinase erbB-4 (Homo sapiens) (UniProt Q15303); assay: Inhibition of HER4 (unknown origin) assessed as remaining enzyme activity at 10 uM by radioactive [33P]-ATP filter binding assay
[10] = target: Serine/threonine-protein kinase PINK1, mitochondrial (Homo sapiens) (UniProt Q9BXM7); assay: Inhibition of PINK (unknown origin) assessed as remaining enzyme activity at 10 uM by radioactive [33P]-ATP filter binding assay
[11] = target: Serine/threonine-protein kinase SIK2 (Homo sapiens) (UniProt Q9H0K1); assay: Inhibition of SIK2 (unknown origin) assessed as remaining enzyme activity at 10 uM by radioactive [33P]-ATP filter binding assay
[12] = target: Dual specificity tyrosine-phosphorylation-regulated kinase 2 (Homo sapiens) (UniProt Q92630); assay: Inhibition of DYRK2 (unknown origin) assessed as remaining enzyme activity at 10 uM by radioactive [33P]-ATP filter binding assay; method in brief: as §1
[13] = target: Inhibitor of nuclear factor kappa-B kinase subunit epsilon (Homo sapiens) (UniProt Q14164); assay: Inhibition of IKKepsilon (unknown origin) assessed as remaining enzyme activity at 10 uM by radioactive [33P]-ATP filter binding assay
[14] = target: Dual specificity protein kinase CLK2 (Homo sapiens) (UniProt P49760); assay: Inhibition of CLK2 (unknown origin) assessed as remaining enzyme activity at 10 uM by radioactive [33P]-ATP filter binding assay; method in brief: as §1
[15] = target: Serine/threonine-protein kinase 3 (Homo sapiens) (UniProt Q13188); assay: Inhibition of MST2 (unknown origin) assessed as remaining enzyme activity at 10 uM by radioactive [33P]-ATP filter binding assay
[16] = target: Mitogen-activated protein kinase kinase kinase kinase 3 (Homo sapiens) (UniProt Q8IVH8); assay: Inhibition of MAP4K3 (unknown origin) assessed as remaining enzyme activity at 10 uM by radioactive [33P]-ATP filter binding assay
[17] = target: Mitogen-activated protein kinase kinase kinase kinase 5 (Homo sapiens) (UniProt Q9Y4K4); assay: Inhibition of MAP4K5 (unknown origin) assessed as remaining enzyme activity at 10 uM by radioactive [33P]-ATP filter binding assay
[18] = target: Misshapen-like kinase 1 (Homo sapiens) (UniProt Q8N4C8); assay: Inhibition of MINK1 (unknown origin) assessed as remaining enzyme activity at 10 uM by radioactive [33P]-ATP filter binding assay
[19] = target: Mitogen-activated protein kinase kinase kinase 1 (Homo sapiens) (UniProt Q13233); assay: Inhibition of MEKK1 (unknown origin) assessed as remaining enzyme activity at 10 uM by radioactive [33P]-ATP filter binding assay
[20] = target: Mitogen-activated protein kinase kinase kinase 9 (Homo sapiens) (UniProt P80192); assay: Inhibition of MLK1 (unknown origin) assessed as remaining enzyme activity at 10 uM by radioactive [33P]-ATP filter binding assay

Chain of Mitogen-activated protein kinase 3 (Homo sapiens) (P27361 whole entry): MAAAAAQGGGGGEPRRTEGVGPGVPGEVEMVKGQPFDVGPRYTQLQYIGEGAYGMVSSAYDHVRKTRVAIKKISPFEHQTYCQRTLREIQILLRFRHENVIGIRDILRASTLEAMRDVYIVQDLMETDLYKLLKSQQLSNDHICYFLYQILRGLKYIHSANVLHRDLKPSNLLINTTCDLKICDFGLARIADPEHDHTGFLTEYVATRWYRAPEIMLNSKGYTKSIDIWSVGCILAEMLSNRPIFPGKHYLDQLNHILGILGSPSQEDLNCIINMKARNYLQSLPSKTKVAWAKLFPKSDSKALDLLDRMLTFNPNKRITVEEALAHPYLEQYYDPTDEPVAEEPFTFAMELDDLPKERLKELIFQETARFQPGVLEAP
Chain of Rho-associated protein kinase 2 (Homo sapiens) (O75116 whole entry, looked up): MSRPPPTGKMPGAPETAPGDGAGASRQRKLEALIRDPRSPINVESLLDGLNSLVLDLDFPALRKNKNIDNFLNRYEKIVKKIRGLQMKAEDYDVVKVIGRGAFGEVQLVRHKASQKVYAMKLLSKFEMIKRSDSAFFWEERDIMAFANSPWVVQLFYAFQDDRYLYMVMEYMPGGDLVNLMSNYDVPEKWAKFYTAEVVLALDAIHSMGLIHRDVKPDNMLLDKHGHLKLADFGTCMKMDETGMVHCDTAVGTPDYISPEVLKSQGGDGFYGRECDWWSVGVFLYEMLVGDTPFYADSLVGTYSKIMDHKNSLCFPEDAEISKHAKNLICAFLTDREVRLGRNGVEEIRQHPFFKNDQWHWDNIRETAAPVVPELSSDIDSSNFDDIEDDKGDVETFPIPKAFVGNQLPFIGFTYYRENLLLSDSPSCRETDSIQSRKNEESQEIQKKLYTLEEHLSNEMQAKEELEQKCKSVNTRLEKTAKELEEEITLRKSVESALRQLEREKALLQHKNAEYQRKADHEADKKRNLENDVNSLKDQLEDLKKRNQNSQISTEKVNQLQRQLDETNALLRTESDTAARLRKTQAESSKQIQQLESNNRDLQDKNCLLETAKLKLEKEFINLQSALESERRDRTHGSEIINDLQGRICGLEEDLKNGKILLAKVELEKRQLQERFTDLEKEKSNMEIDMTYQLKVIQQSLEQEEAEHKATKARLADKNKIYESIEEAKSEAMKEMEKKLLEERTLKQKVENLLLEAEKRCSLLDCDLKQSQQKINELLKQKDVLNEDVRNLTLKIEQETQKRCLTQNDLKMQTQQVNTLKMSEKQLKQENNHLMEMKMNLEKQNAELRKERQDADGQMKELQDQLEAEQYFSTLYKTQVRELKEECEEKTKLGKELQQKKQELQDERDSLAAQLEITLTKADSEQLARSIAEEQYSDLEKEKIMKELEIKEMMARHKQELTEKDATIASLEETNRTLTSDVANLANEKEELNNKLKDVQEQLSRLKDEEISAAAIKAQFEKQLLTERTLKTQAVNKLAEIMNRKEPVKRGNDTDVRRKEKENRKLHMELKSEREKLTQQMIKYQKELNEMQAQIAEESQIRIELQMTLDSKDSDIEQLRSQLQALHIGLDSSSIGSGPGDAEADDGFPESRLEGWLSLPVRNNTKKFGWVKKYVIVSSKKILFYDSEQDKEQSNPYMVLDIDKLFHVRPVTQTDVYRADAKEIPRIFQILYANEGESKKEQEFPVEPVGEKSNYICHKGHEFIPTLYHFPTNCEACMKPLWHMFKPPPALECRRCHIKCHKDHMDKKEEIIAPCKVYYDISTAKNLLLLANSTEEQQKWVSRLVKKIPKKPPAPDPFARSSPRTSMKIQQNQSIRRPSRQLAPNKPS
Chain of Dual specificity tyrosine-phosphorylation-regulated kinase 2 (Homo sapiens) (Q92630 whole entry): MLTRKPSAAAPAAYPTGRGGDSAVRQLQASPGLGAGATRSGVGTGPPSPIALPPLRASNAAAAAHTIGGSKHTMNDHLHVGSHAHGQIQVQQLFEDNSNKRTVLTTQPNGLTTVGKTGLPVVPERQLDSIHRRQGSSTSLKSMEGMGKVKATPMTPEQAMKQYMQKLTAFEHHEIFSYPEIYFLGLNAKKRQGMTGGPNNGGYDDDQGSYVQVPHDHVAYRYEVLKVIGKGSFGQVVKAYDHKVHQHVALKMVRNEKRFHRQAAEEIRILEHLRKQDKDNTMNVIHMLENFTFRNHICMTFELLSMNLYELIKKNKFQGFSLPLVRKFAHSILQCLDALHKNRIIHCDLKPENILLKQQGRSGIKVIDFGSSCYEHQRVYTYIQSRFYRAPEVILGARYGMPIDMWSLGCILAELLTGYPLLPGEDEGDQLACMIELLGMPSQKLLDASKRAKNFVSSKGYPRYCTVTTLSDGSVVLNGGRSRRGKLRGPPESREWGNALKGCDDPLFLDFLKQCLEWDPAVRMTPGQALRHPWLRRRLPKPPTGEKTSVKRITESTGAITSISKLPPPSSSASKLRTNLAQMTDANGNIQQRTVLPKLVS
Chain of Inhibitor of nuclear factor kappa-B kinase subunit epsilon (Homo sapiens) (Q14164 whole entry): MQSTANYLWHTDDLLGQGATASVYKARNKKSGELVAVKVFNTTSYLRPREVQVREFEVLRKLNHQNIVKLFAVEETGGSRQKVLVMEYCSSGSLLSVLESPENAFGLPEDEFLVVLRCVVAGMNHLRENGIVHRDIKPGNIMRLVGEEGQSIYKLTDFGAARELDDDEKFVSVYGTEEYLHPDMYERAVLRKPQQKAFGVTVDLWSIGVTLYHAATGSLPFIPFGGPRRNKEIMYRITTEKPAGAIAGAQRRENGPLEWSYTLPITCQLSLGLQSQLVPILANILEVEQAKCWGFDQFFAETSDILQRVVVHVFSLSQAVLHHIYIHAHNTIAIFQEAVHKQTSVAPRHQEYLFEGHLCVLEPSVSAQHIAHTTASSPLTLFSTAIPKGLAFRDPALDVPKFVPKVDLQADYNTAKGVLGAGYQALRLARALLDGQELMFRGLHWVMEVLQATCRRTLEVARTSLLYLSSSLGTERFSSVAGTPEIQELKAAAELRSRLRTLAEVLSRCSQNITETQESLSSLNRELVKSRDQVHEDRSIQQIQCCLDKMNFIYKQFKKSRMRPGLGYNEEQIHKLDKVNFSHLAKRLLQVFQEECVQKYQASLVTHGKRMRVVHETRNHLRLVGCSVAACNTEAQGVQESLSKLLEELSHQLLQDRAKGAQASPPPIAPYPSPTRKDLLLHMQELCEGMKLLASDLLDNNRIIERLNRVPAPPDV
Chain of Mitogen-activated protein kinase kinase kinase kinase 3 (Homo sapiens) (Q8IVH8 whole entry): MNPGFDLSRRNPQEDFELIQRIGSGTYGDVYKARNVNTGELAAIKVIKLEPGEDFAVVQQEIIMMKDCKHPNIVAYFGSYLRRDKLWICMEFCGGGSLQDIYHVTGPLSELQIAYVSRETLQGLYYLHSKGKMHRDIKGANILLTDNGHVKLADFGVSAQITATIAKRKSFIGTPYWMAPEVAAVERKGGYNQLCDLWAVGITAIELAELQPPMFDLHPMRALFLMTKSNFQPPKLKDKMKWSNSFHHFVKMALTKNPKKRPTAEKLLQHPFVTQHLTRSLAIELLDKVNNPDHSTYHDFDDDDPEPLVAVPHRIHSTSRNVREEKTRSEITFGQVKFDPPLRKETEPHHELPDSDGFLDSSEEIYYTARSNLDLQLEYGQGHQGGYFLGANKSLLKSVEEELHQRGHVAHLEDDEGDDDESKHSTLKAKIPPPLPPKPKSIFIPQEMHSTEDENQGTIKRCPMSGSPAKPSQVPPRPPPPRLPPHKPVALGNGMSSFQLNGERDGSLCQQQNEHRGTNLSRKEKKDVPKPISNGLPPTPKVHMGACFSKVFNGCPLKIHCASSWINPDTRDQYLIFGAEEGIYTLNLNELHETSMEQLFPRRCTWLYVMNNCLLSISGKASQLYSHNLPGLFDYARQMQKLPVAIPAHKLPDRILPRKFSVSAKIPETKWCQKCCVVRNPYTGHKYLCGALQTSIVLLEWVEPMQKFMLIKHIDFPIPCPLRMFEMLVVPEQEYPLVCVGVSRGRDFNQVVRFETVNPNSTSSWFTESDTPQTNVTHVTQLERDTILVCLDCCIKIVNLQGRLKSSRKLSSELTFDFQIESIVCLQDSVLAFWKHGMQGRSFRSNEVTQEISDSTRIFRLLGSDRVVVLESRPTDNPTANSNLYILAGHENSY
Chain of Serine/threonine-protein kinase PINK1, mitochondrial (Homo sapiens) (Q9BXM7 whole entry): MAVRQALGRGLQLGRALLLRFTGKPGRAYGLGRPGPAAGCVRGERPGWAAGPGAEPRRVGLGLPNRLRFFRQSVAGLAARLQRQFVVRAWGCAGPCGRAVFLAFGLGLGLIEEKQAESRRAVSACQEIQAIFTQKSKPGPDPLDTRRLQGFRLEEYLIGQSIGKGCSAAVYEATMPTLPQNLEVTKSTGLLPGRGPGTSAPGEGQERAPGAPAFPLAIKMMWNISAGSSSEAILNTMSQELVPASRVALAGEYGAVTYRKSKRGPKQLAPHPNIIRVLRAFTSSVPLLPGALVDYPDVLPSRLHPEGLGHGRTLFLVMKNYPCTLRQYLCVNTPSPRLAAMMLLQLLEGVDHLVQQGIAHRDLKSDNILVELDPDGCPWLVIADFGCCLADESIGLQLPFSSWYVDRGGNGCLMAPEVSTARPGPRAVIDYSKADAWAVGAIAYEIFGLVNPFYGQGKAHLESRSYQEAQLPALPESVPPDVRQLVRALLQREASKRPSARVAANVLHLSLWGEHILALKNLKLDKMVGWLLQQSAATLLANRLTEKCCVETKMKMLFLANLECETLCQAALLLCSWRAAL
Chain of Tyrosine-protein kinase CSK (Homo sapiens) (P41240 2-450 limits assumed): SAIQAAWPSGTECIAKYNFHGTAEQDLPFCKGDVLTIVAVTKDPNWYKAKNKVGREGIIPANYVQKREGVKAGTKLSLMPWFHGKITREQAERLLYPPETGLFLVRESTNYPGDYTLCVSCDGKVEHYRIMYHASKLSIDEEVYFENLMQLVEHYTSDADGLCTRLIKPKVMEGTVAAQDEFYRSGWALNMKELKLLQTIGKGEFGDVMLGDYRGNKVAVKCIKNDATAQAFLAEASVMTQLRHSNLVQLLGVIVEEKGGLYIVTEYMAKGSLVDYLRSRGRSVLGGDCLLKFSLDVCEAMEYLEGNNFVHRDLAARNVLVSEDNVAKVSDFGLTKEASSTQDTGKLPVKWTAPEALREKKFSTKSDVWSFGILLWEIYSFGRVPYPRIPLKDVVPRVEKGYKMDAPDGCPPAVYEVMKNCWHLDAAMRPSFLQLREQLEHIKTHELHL

- inhibition [1]: inactive
- Activity [4]: 103%
- Activity [5]: 87%
- Activity [6]: 85%
- Activity [7]: 109%
- Activity [8]: 115%
- Activity [9]: 128%
- Activity [10]: 114%
- Activity [11]: 106%
- Activity [12]: 96%
- Activity [13]: 112%
- Activity [14]: 83%
- Activity [15]: 104%
- Activity [16]: 90%
- Activity [17]: 87%
- Activity [18]: 114%
- Activity [19]: 113%
- Activity [20]: 90%
SMILES: Cc1ccc(-c2cc(C(=O)Nc3ccnc(Cl)c3)nn2-c2ccc3ccccc3n2)cc1
- Activity [2]: 11.1%
- Activity [3]: 10.3%
